Experimental data as given in ChEMBL document CHEMBL1143180, “Imidazolyl benzimidazoles and imidazo[4,5-b]pyridines as potent p38alpha MAP kinase inhibitors with excellent in vivo antiinflammatory properties” (Bioorg Med Chem Lett, 2008).

What was measured:
Macrophage = test: Inhibition of LPS-stimulated TNFalpha production in mouse peritoneal macrophages; type: functional, cell-based
Summary of the method: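 Murine peritoneal macrophages stimulated with LPS while exposed to test compound; TNFα release measured as functional read-out. Cell assay minimum significant ratio 2.8.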

[1] = molecular target: Mitogen-activated protein kinase 14 (Mus musculus, UniProt P47811); test: Inhibition of mouse p38alpha in anisomycin-stimulated RAW 264.7 cells by ELISA; type: cell-based
Mitogen-activated protein kinase 14 (Mus musculus, UniProt P47811), sequence (P47811 whole entry): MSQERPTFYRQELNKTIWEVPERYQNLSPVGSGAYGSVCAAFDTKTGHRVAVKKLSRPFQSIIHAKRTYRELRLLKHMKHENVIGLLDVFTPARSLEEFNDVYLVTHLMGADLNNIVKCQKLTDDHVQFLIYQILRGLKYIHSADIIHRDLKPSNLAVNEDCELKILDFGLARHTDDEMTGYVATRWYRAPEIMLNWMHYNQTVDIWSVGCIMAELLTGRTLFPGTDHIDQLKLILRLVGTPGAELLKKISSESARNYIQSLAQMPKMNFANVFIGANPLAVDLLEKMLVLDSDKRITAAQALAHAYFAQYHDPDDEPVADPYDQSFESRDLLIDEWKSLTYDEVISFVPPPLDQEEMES
Summary of the method: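 Cell-based ELISA: RAW 264.7 cells pretreated with compound, then stimulated with anisomycin; p38α activity detected by antibody to phospho-MAPKAPK-2 (Thr334), a residue phosphorylated specifically by p38α. Minimum significant ratio 2.8.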

[2] = molecular target: Mitogen-activated protein kinase 14 (Homo sapiens, UniProt Q16539); test: Inhibition of human recombinant p38alpha
Mitogen-activated protein kinase 14 (Homo sapiens, UniProt Q16539), sequence (Q16539 whole entry): as the sequence (P47811 whole entry) above, with H48L, A263T counted along it

Mus musculus = test: Inhibition of LPS-stimulated TNFalpha production in po dosed BALB/c mouse; type: functional
Rattus norvegicus [3] = test: Antiinflammatory activity against collagen-induced arthritis rat model assessed as inhibition of paw swelling administered orally twice daily for 14 days; type: functional
Summary of the method: (§1)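 Rat collagen-induced arthritis, 14-day chronic model; activity scored by paw swelling and by histopathology (bone erosion, cartilage destruction); TMED50 derived from dose response.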

Rattus norvegicus [4] = test: Antiinflammatory activity against collagen-induced arthritis rat model assessed as effect on histopathology scores administered orally twice daily for 14 days; type: functional; summary of the method: as §1
[5] = AUC (0 to infinity) in rat at 10 mg/kg, po; type: ADME, organism-based; design: time infinity, dose 10 mg/kg, route oral; conditions: plasma
Summary of the method: (§2)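 Rats dosed orally at 10 mg/kg; plasma exposure reported as AUC0-inf and terminal half-life.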

[6] = Half life in rat at 10 mg/kg, po; type: ADME, organism-based; design: dose 10 mg/kg, route oral; conditions: in vivo; summary of the method: as §2

Structure (SMILES)	IC50 (Macrophage) [nM]	IC50 [1] [nM]	IC50 [2] [nM]	AUC(0-inf) [5] [µM·h]	half-life [6] [h]	TMED50 (Mus musculus) [mg/kg]	TMED50 (Rattus norvegicus [3]) [mg/kg]	TMED50 (Rattus norvegicus [4]) [mg/kg]
CC(C)S(=O)(=O)n1c(N)nc2ccc(-c3[nH]cnc3-c3ccccc3)cc21	31.8	195	–	–	–	–	–	–
Cc1nc2ccc(-c3[nH]c(-c4c(F)cccc4F)nc3-c3ccccc3)cc2n1CC(C)C	338	–	11.2	–	–	–	–	–
Cc1nc(-c2ccccc2)c(-c2ccc3nc(N)n(S(=O)(=O)C(C)C)c3c2)[nH]1	186	–	20.4	–	–	–	–	–
Cc1nc(-c2ccc(F)cc2F)c(-c2ccc3nc(N)n(S(=O)(=O)C(C)C)c3c2)[nH]1	46.5	59.7	8.8	–	–	–	–	–
Cc1nc(-c2ccc(F)cc2)c(-c2ccc3nc(N)n(S(=O)(=O)C(C)C)c3c2)[nH]1	104	225	7.1	–	–	–	–	–
CC(C)S(=O)(=O)n1c(N)nc2ccc(-c3nc(-c4ccccc4C(F)(F)F)[nH]c3-c3ccccc3)cc21	33.1	284	26.1	–	–	–	–	–
Fc1cccc(F)c1-c1nc(-c2ccccc2)c(-c2ccc3nc[nH]c3c2)[nH]1	419	766	88.4	–	–	–	–	–
CC(C)S(=O)(=O)n1c(N(C)Cc2ccccc2)nc2ccc(-c3[nH]c(-c4c(F)cccc4F)nc3-c3ccccc3)cc21	234	–	2490	–	–	–	–	–
Nc1nc2ccc(-c3[nH]c(-c4c(F)cccc4F)nc3-c3ccccc3)cc2[nH]1	1330	–	131	–	–	–	–	–
CC(C)Cn1cnc2ccc(-c3[nH]c(-c4c(F)cccc4F)nc3-c3ccccc3)nc21	26.7	69.7	4.5	–	–	–	–	–
CCNc1nc2ccc(-c3[nH]c(-c4c(F)cccc4F)nc3-c3ccccc3)cc2n1S(=O)(=O)C(C)C	527	–	156	–	–	–	–	–
CC(C)S(=O)(=O)n1c(N)nc2ccc(-c3[nH]c(-c4ccc(Cl)cc4)nc3-c3ccccc3)cc21	71	376	34.7	–	–	–	–	–
CCNc1nc2ccc(-c3[nH]c(-c4c(F)cccc4F)nc3-c3ccccc3)cc2[nH]1	493	–	56.4	–	–	–	–	–
Nc1nc2ccc(-c3[nH]c(-c4c(F)cccc4F)nc3-c3ccccc3)cc2n1-c1ccccc1	–	–	158	–	–	–	–	–
CC(C)Cn1cnc2ccc(-c3[nH]c(-c4c(F)cccc4F)nc3-c3ccccc3)cc21	51.9	–	16.2	–	–	–	–	–
CC(C)Cn1c(N)nc2ccc(-c3[nH]c(-c4c(F)cccc4F)nc3-c3ccccc3)cc21	47.5	78.3	9.9	–	–	–	–	–

Now from value to molecule, other results behind:

IC50 (Macrophage) [nM]	IC50 [1] [nM]	IC50 [2] [nM]	AUC(0-inf) [5] [µM·h]	half-life [6] [h]	Structure (SMILES)	TMED50 (Mus musculus) [mg/kg]	TMED50 (Rattus norvegicus [3]) [mg/kg]	TMED50 (Rattus norvegicus [4]) [mg/kg]
2.6	38.9	–	–	–	CC(C)S(=O)(=O)n1c(N)nc2ccc(-c3nc(-c4c(Cl)cccc4Cl)[nH]c3-c3ccccc3)cc21	–	–	–
1.9	398	8.5	–	–	CC(C)S(=O)(=O)n1c(N)nc2ccc(-c3[nH]c(-c4c(Cl)cccc4C(F)(F)F)nc3-c3ccccc3)cc21	–	–	–
24.1	20.7	–	–	–	CC(C)(C)Cn1cnc2ccc(-c3[nH]c(C(C)(C)C)nc3-c3ccc(F)cc3F)nc21	–	–	–
3.7	298	3.5	–	–	CC(C)S(=O)(=O)n1c(N)nc2ccc(-c3[nH]c(-c4c(F)cccc4F)nc3-c3ccccc3)nc21	–	–	–
11.2	74.5	14.5	–	–	CC(C)S(=O)(=O)n1c(N)nc2ccc(-c3[nH]c(-c4c(F)cccc4Cl)nc3-c3ccccc3)cc21	–	–	–
10.3	45.7	–	5.5	5	CC(C)S(=O)(=O)n1c(N)nc2ccc(-c3[nH]c(-c4c(F)cccc4F)nc3-c3ccccc3)cc21	5.2	>30	>30
3.5	126	6	–	–	CC(C)(C)Cn1c(N)nc2ccc(-c3[nH]c(-c4c(F)cccc4F)nc3-c3ccccc3)cc21	–	–	–
5.3	27.5	6.7	–	–	CC(C)S(=O)(=O)n1c(N)nc2ccc(-c3nc(-c4c(Cl)cccc4Cl)[nH]c3-c3ccc(F)cc3)cc21	–	–	–
< 9	–	6.4	–	–	CC(C)(C)Cn1c(N)nc2ccc(-c3[nH]c(-c4c(F)cccc4F)nc3-c3ccccc3)nc21	–	–	–
6.2	26.2	–	14.6	8	CC(C)S(=O)(=O)n1c(N)nc2ccc(-c3[nH]c(C(C)(C)C)nc3-c3ccc(F)cc3F)cc21	2.2	1.5	8.1
1.7	64.7	3.7	29.9	4	CC(C)Cn1cnc2ccc(-c3[nH]c(-c4c(Cl)cccc4Cl)nc3-c3ccccc3)nc21.CS(=O)(=O)O	<2.5	15	>30
14.1	62.3	6.1	–	–	CC(C)S(=O)(=O)n1c(N)nc2ccc(-c3[nH]c(-c4ccncc4)nc3-c3ccccc3)cc21	–	–	–
1.3	35	2.5	–	–	CC(C)Cn1c(N)nc2ccc(-c3[nH]c(-c4c(F)cccc4F)nc3-c3ccccc3)nc21	–	–	–
